The results in this text go back to ChEMBL document CHEMBL1240389, “In vitro and in vivo activities of the novel anticytomegalovirus compound AIC246” (Antimicrob Agents Chemother, 2010).

The structures appear in SMILES notation. pEC50: −log10 of the molar value. Activity calls are given as the source filed them. The rule behind the calls is not given here.

Experiment [1] relates to Human betaherpesvirus 5. Put plainly: Antiviral activity against 1 MOI human cytomegalovirus AD169 infected in NHDF after 7 days by GFP-based fluorescent reduction assay. Format: functional, organism-based. The note with it: Human betaherpesvirus 5, AD169, NHDF, 168 h. In a few lines: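 NHDF cells (1.5 × 10⁴/well) infected with GFP-expressing HCMV AD169 at increasing MOI (0.003 to 1); after adsorption inoculum replaced, compound added in serial 3-fold dilutions, at least duplicate. 7 days at 37°C, medium swapped for PBS, GFP units read by CCD camera. EC₅₀ = 50% GFPU reduction versus no-drug virus control by nonlinear regression; at least triplicate experiments.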

Experiment [2] relates to Human betaherpesvirus 5. Put plainly: Antiviral activity against ganciclovir-resistant human cytomegalovirus isolate 1947R infected in NHDF assessed as inhibition of virus-induced cytopathic effect after 6 to 7 days by giemsa staining. Format: functional, organism-based. The note with it: Human betaherpesvirus 5, isolate 1947R. In a few lines: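 Cell-associated virus (infected NHDF cells) used as inoculum, at MOI 0.001 to 0.002, mixed with uninfected NHDF (1 × 10⁴ to 3 × 10⁴ cells/well). Compound was added in 2-fold serial dilutions, final 250 to 0.00005 μM, in duplicates. Incubation was 6 to 7 days at 37°C, followed by Giemsa/formalin staining and visual CPE scoring. EC₅₀ is 50% CPE inhibition versus untreated infected control; at least two independent experiments.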
On the technique in general: Cytopathic effects are the visible damage that an infection or toxin causes in cultured cells.

The subject of experiment [3] is Human betaherpesvirus 5. In words: Antiviral activity against human cytomegalovirus isolate 472 infected in NHDF assessed as inhibition of virus-induced cytopathic effect after 6 to 7 days by giemsa staining. The note with it: Human betaherpesvirus 5, isolate 472, NHDF. The experiment is classed as functional, organism-based. In a few lines: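 NHDF cells (1 × 10⁴/well) mixed with cell-free virus (MOI 0.03) or with infected-cell suspension (MOI 0.001 to 0.002). Compound was added from DMSO stocks in 2-fold serial dilutions, final 250 to 0.00005 μM, in duplicates. Plates were incubated 6 to 7 days at 37°C or until 100% CPE in virus control, then fixed and stained with Giemsa/formalin and scored microscopically. EC₅₀ is 50% CPE inhibition versus untreated infected control.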

Experiment [4] has as its system Human betaherpesvirus 5. In words: Antiviral activity against human cytomegalovirus infected in NHDF after 7 days by GFP-based fluorescent reduction assay. The experiment is classed as functional, organism-based. The note with it: Human betaherpesvirus 5, NHDF, 168 h. Put shortly:
(§1)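 Fibroblasts of the stated type (1.5 × 10⁴/well) infected with GFP-expressing recombinant AD169 (HCMV-GFP MOI 0.1 or RV-HG MOI 0.2 to 0.5). After adsorption the inoculum was replaced, with 3-fold serial compound dilutions at least in duplicate, and 7 days at 37°C. GFP units were read by CCD camera in PBS. EC₅₀ was derived from GFPU reduction versus untreated infected wells; at least triplicate runs.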

The subject of experiment [5] is Human betaherpesvirus 5. In words: Antiviral activity against human cytomegalovirus infected in human MRC5 cells after 7 days by GFP-based fluorescent reduction assay. The experiment is classed as functional, organism-based. The note with it: Human betaherpesvirus 5, MRC5, 168 h. Put shortly:
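MRC5 fibroblasts (1.5 × 10⁴/well) infected with GFP-expressing HCMV AD169; inoculum removed after adsorption, compound in serial 3-fold dilutions, at least duplicate. 7 days at 37°C, then PBS and GFP units read by CCD camera. EC₅₀ = 50% GFPU reduction versus no-drug virus control by nonlinear regression; mean ± SD of independent experiments.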

The subject of experiment [6] is Human betaherpesvirus 5. In words: Antiviral activity against human cytomegalovirus infected in human fibroblast assessed as decrease in infectious foci size at 50 nM after 5 days by DAPI staining. The experiment is classed as functional, organism-based. In a few lines:
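Late-stage infected fibroblasts (strictly cell-associated clinical isolate) cocultured with excess uninfected fibroblasts for 5 days with or without 50 nM drug. Methanol-fixed; IE antigen detected by indirect immunofluorescence (mAb E13, Cy3 secondary), nuclei DAPI-counterstained. Quadruplicate; mean infected cells per focus counted.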

Experiment [7] has as its system Human betaherpesvirus 5. In words: Antiviral activity against human cytomegalovirus Davis xenograft mouse model assessed as reduction of viral load administered via oral gavage QD for 9 days measured post last dose. Format: functional. The note with it: Human betaherpesvirus 5, Davis, 216 h. In a few lines:
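NOD SCID mice (18 to 25 g) implanted subcutaneously (dorsoscapular) with Gelfoam sponges seeded with 1 × 10⁶ NHDF cells infected with strain Davis (MOI 0.03), bFGF-treated. From 4 h post-transplant, dosed orally by gavage once daily for 9 days in 2% DMSO/0.5% methylcellulose-PBS, 10 ml/kg. Implants then collagenase-digested; recovered cells titrated by plaque assay on NHDF (PFU/ml).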
Background: In xenograft studies the graft and the host belong to different species.

The subject of experiment [8] is Human betaherpesvirus 5. Put plainly: Antiviral activity against human cytomegalovirus infected in HEL299 cells after 7 days by GFP-based fluorescent reduction assay. The experiment is classed as functional, organism-based. The note with it: Human betaherpesvirus 5, HEL 299, 168 h. In a few lines:
as §1

With `COc1cccc(N2CCN(C3=Nc4c(F)cccc4[C@H](CC(=O)O)N3c3cc(C(F)(F)F)ccc3OC)CC2)c1` [LETERMOVIR], the pEC50 (as a rule, the EC50 on a negative log10 scale, so that one unit is a factor of ten) with Human betaherpesvirus 5 [1] is 8.38; with Human betaherpesvirus 5 [2] it was 8.64; with Human betaherpesvirus 5 [3], 8.74; in the experiment with Human betaherpesvirus 5 [4] it was 8.46; with Human betaherpesvirus 5 [5] it was 8.35; in the experiment on Human betaherpesvirus 5 [8] it was 8.46. The outcome with Human betaherpesvirus 5 [6] was Active. Moreover, in the experiment with Human betaherpesvirus 5 [7], the ED50 – broadly, the dose that gives a 50% effect, or the effect in half of the subjects – was 3 mg/kg/day. In the experiment with Human betaherpesvirus 5 [7], the ED90 came out at 8 mg/kg/day.
